Compound activity (PubChem)
This is a sample that favours compounds with a hit; in the whole collection about 3.3% have one here.
5HT1a antag: human 5-HT1a receptor antagonists, primary screen, cell-based, CHO, Ga15 NFAT-bla reporter; 5-hydroxytryptamine receptor 1A (Homo sapiens), P08908; CHO 5-HT1a Ga15 NFAT-bla reporter, antagonist mode; inhibition, % at 10 µM; 0.68% of 62,000 active; AID 612, 2007;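 active = inhibition above the mean of all tested compounds plus 3 SD, cut at about 43% in these data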;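 also: receptor stimulated by 5-CT agonist at 100 nM near EC80; beta-lactamase reporter measured by ratiometric fluorescence of a cleavable substrate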
Target sequence (P08908 whole entry, looked up): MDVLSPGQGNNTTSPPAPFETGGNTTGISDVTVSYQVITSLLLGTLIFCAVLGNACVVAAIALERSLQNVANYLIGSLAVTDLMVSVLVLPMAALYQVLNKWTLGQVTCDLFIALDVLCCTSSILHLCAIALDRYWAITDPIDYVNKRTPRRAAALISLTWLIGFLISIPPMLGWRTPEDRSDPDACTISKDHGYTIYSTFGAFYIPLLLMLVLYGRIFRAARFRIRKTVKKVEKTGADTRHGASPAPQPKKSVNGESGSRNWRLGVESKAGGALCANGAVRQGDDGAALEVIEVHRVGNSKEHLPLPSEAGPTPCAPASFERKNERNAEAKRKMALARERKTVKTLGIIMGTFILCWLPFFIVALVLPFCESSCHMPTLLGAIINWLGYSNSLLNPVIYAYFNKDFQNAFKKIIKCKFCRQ
HTR1A agonist: human 5-HT1a receptor agonists, primary screen, cell-based, CHO, Ga15 NFAT-bla reporter. activation, % at 10 µM. AID 567, 2006. CHO 5-HT1a Ga15 NFAT-bla reporter, FRET ratio; 0% basal, 100% maximal reference agonist. 5-hydroxytryptamine receptor 1A (Homo sapiens), P08908. 0.56% of 65,000 active;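 active = activation above the screen-wide mean activation plus 3 SD, cut at about 19% in these data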;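 also: 0% = DMSO wells and 100% = 5-CT at EC100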
5HT1E ag: 5-HT1E receptor agonists, primary screen, cell-based, HTS. 0.69% of 65,000 active. CHO 5-HT1E Ga15 NFAT-bla reporter, FRET; 0% DMSO wells, 100% control agonist wells. 5-hydroxytryptamine receptor 1E (Homo sapiens), P28566. activation, % at 6 µM;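 active = activation above a set limit, the screen-wide mean activation plus 3 SD, cut at about 8.5% in these data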;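 also: 100% = positive control agonist at 1 µM giving full maximal response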
HEK293 NFkB inh: inhibitors of PMA/ionomycin-induced NF-kB reporter, primary screen, antigen receptor NF-kB inhibitor project, cell-based, HEK-293 luciferase reporter, luminescence; 0.21% of 62,000 active; HEK-293 NF-kB luciferase reporter; inhibition, % at 3 µM;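 active = inhibition above the mean of all tested compounds plus 3 SD, cut at about 40% in these data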;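 also: 0% = stimulated DMSO wells and 100% = 10 µM reference inhibitor 5653914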
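System: NF-kB luciferase reporter HEK-293 cells | Replication: Single test | Control set: DMSO vs reference inhibitor | Evaluation: % inhibition | Schedule: 1 h pretreatment, 16 h stimulation, 37 °C | Probe or stimulus: PMA with ionomycin | Compound dosing: One dose, 3 µM | Detection: Luciferase luminescence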
HTR1E antagonist: 5-HT1E receptor antagonists, primary screen, cell-based, HTS. 0.99% of 65,000 active. CHO 5-HT1E Ga15 NFAT-bla reporter, FRET, antagonist. inhibition, % at 6 µM. AID 571, 2007;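 active = inhibition above a set limit, the mean inhibition across every tested compound plus 3 SD, cut at about 29% in these data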;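 also: signal is the 460 over 535 nm emission ratio of beta-lactamase substrate; 0% = agonist plus DMSO wells and 100% = wells without agonist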
Jurkat viability: cytotoxicity toward Jurkat T cells, primary screen, cytotoxicity control, cell-based, Jurkat E6.1, 60K MLSMR library; Jurkat E6.1 viability, ATP luminescence, 48 h; inhibition, % at 4 µM; 1.2% of 56,000 active; AID 463, 2006;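 active = inhibition above the mean inhibition of all tested compounds plus 3 SD, cut at about 28% in these data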
Starred values were filed as active, the others as inactive; . = no result shown.

SMILES | 5HT1a antag | HTR1A agonist | 5HT1E ag | HEK293 NFkB inh | HTR1E antagonist | Jurkat viability
O=C(Nc1cc(C(F)(F)F)ccc1N1CCOCC1)C1Cc2ccccc2CN1C(=O)c1ccco1 (stereo not drawn) | 21 | -1 | 0 | 14 | 12 | 17
N#Cc1c(NC(=O)CSC2=NCCS2)sc2c1CCCC2 | 11 | -3 | -2 | -3 | 15 | 2
Nc1nc(CSCc2ccccc2)nc(N2CCOCC2)n1 | -2 | -1 | 0 | 0 | 17 | -10
CC(C)c1ccc(NC(=O)C2CC(=O)N=C(N)S2)cc1 (stereo not drawn) | 9 | -5 | 0 | 9 | -9 | 2
CCOC(=O)Nc1ccc2c(c1)N(C(=O)OC)c1ccccc1CC2 | 20 | 0 | 2 | 17 | 9 | 66*
COC(=O)c1sc(NC(=O)Cc2cccs2)nc1C | 3 | -2 | 0 | 10 | 11 | -1
COC(=O)c1ccc(CSc2nnc(SCc3ccc(C(=O)OC)o3)s2)o1 | 12 | -1 | -1 | 15 | 3 | 1
O=S(=O)(NCCCN1CCN(c2ccccc2F)CC1)c1cccc2cccnc12 | 40 | 6 | 9.1* | -4 | -5 | -8
COc1ccc(OC)c(C(C)NC(=O)c2ccco2)c1 (stereo not drawn) | 0 | 0 | 0 | 10 | 8 | 40*
CN(CC1CCCO1)S(=O)(=O)c1ccc(C(=O)Nc2nc(-c3ccccn3)cs2)cc1 (stereo not drawn) | 12 | -3 | 1 | 12 | 20 | 52*
CC(C)NC(=O)c1cnc(N2CCN(c3ccccn3)CC2)c2ccccc12 | 13 | -1 | -2 | 16 | 1 | 0
CCOC(=O)C1CCN(C(c2cccnc2)c2c(NC(=O)c3ccco3)sc(C)c2C)CC1 (stereo not drawn) | 18 | 3 | 52* | 9 | -3 | 34*
Cc1cc(N2CCN(C(c3ccccc3)c3ccccc3)CC2)n2ncnc2n1 | -2 | 1 | 1 | 13 | -4 | -2
CCN1C(=O)c2cccc3c(NC(=O)c4ccc(S(=O)(=O)N(C)C)cc4)ccc1c23 | -6 | 88* | 0 | 22 | 2 | -2
O=C(CSc1nc(-c2ccco2)cc(C(F)(F)F)n1)Nc1ccc2c(c1)OCO2 | 20 | 0 | 0 | 16 | 10 | 29*
Cc1cc(C)nc(Nc2nc(=O)c3ccccc3s2)n1 | 62* | 1 | 1 | 2 | -15 | 9
COc1cc(C(=O)N2CCN(c3ccc(C)cc3C)CC2)cc(OC)c1OC | 17 | -3 | 0 | 25 | 18 | 91*
O=C(c1cc2ccccc2o1)N1CCN(c2ccccc2Cl)CC1 | -3 | 0 | 0 | 13 | 1 | -1
O=C(CCn1nnc2ccccc21)Nc1nnc(Cc2ccc(F)cc2)s1 | 6 | -1 | 13* | 20 | 3 | 2
O=C(Nc1nc(-c2ccc(S(=O)(=O)N3CCCC3)cc2)cs1)c1cccs1 | 3 | 1 | 0 | 17 | -7 | 22
CCOC(=O)c1[nH]c2ccc(OC)cc2c1NC(=O)c1ccc2c(c1)OCO2 | -5 | 1 | 1 | 2 | 4 | .
Cc1cc(N2CCN(c3nc4ccccc4s3)CC2)n2ncnc2n1 | -7 | 3 | 2 | 25 | 1 | 83*
CCn1ncc(C2=NOC(C(=O)Nc3c(C)nn(Cc4ccc(F)cc4)c3C)C2)c1C (stereo not drawn) | -8 | -1 | 1 | 3 | 3 | 6
O=C(NCC1CCCO1)c1ccc2c(=O)n(CCc3ccccc3)c(=O)[nH]c2c1 (stereo not drawn) | -4 | 0 | 1 | 16 | -10 | .
Cn1c(=O)c2c(nc(NCCCO)n2Cc2cccc(Br)c2)n(C)c1=O | -13 | -1 | -1 | 22 | 6 | 23
SMILES | 5HT1a antag | HTR1A agonist | 5HT1E ag | HEK293 NFkB inh | HTR1E antagonist | Jurkat viability
Cc1cc(C(C)(C)C)c(O)c(C)c1CC1=NCCN1 | . | 81* | 76* | . | 4 | .
O=C1NCCCC1C(=O)N1CCN(C(=O)C2CCCNC2=O)CC1 (stereo not drawn) | -5 | -1 | 0 | 13 | 3 | 3
COc1ccc(N=c2oc3cc(O)ccc3cc2C(=O)NCC2CCCO2)cc1 (stereo not drawn) | -7 | 26* | 6 | -19 | -11 | 14
CCn1cc(C(=O)NC2CCCCCC2)c2cc(OC)c(OC)cc2c1=O | -4 | 2 | 1 | 4 | 9 | .
COCCNC(=O)CSc1nc2ccccc2c(=O)n1CCCC(=O)NCc1ccccc1 | -4 | 26* | -1 | 14 | -8 | .
C=CCNC(=O)COc1ccc(Br)cc1Cl | -6 | -2 | 1 | -5 | -4 | -5
COC(=O)c1cc2oc(C)cc2n1CC(=O)N(C)c1ccccc1 | -6 | -1 | 11* | 18 | -5 | -1
c1cc(-c2nc3cc(Oc4ccc5oc(-c6ccncc6)nc5c4)ccc3o2)ccn1 | -2 | 0 | 0 | 14 | 1 | -5
CCOC(=O)C1CCN(C(=O)Cn2cc(C(=O)C3CC3)c3ccccc32)CC1 | 6 | -2 | 0 | 1 | 7 | 15
Cc1cccc2cc(C#N)c(SCC(=O)N3CC(=O)Nc4ccccc43)nc12 | 40 | -2 | 0 | 30 | 45* | 99*
COc1ccc(NS(=O)(=O)c2cc(C)ccc2NC(=O)c2cc(C)oc2C)cc1 | 63* | 0 | 0 | 38 | 61* | 90*
O=C(NCCCn1ccnc1)C(Cc1ccccc1)N1C(=O)c2ccccc2C1=O (stereo not drawn) | . | 2 | -1 | . | -1 | .
COc1cc(OC)cc(-c2cc3nc(C)c(CCC(=O)O)c(C)n3n2)c1 | 1 | -2 | -1 | 63* | 6 | 2
CCN1C(=O)c2cccc3c(NS(=O)(=O)c4ccc(NC(C)=O)cc4)ccc1c23 | 0 | 0 | 0 | 4 | 3 | 16
COc1ccc(CC(=O)Nc2cccc(-c3nnc(-c4ccc(C)cc4)o3)c2)cc1OC | -6 | -1 | 0 | 6 | 34* | 7
Cc1cccn2c(=O)c3cc(C(=O)N4CCc5ccccc54)n(C)c3nc12 | -7 | -2 | 0 | -3 | 4 | -3
Cc1nc2ccccc2c2oc(C(=O)NCc3ccccn3)cc12 | 1 | 34* | 0 | 29 | -1 | 9
CC(C)Cc1cc(C(=O)NCCCN2CCOCC2)no1 | -17 | -4 | 0 | 5 | -12 | 2
O=C(CSc1nnnn1-c1ccc2c(c1)OCO2)NCc1ccccc1 | -8 | -2 | 1 | 16 | 15 | 58*
Cc1ccc(C)c(OCCCC(=O)Nc2ccc(N3CCOCC3)cc2)c1 | -5 | 26* | 1 | 6 | -13 | 4
